Values joined by “and” are separate entries in the source; they are usually repeats but may differ in a detail not shown here. Identical values can stand only once.
What was measured:
[1] = Compound was evaluated for the toxicity in mice; assay type: organism-based; settings: mouse, in vivo
Mus musculus [2] = test: Compound was evaluated for the percent reduction of carrageenan induced edema in mice at dose of 30 mg/kg; assay type: functional
Mus musculus [3] = test: Compound was evaluated for the percent reduction of carrageenan induced edema in mice at dose of 50 mg/kg; assay type: functional
Mus musculus [4] = test: Compound was evaluated for the percent reduction of carrageenan induced edema in mice at dose of 40 mg/kg; assay type: functional
Mus musculus [5] = test: Compound was evaluated for the percent reduction of carrageenan induced edema in mice at dose of 150 mg/kg; assay type: functional
Mus musculus [6] = test: Compound was evaluated for the percent reduction of carrageenan induced edema in mice at dose of 75 mg/kg; assay type: functional
Mus musculus [7] = test: Compound was evaluated for the percent reduction of carrageenan induced edema in mice at dose of 200 mg/kg; assay type: functional
Mus musculus [8] = test: Compound was evaluated for the percent reduction of carrageenan induced edema in mice at dose of 25 mg/kg; assay type: functional
Mus musculus [9] = test: Compound was evaluated for the percent reduction of carrageenan induced edema in mice at dose of 10 mg/kg; assay type: functional
Mus musculus [10] = test: Compound was evaluated for the percent reduction of carrageenan induced edema in mice at dose of 3 mg/kg; assay type: functional
Rattus norvegicus [11] = test: Compound was evaluated in the developed adjuvant arthritis assay at a dose of 10 mg/kg for the percent reduction of carrageenan induced edema (LHF) on 21st day; assay type: functional
Method in brief: (§1)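 Rats received 0.1 mL heat-killed Mycobacterium tuberculosis suspension (3.5 mg/mL) into the left hind footpad on day 1. On day 20, animals with developed arthritis (all four paws swollen, tail and ears involved) were used. Oral gavage in 0.25% methylcellulose (0.005 mL/g) on days 20 and 22. Hind paw volumes were recorded daily on days 20–23. Mean group volume is expressed as percent change from day 20.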

Rattus norvegicus [12] = test: Compound was evaluated in the developed adjuvant arthritis assay at a dose of 10 mg/kg for the percent reduction of carrageenan induced edema (LHF) on 22nd day; assay type: functional; method in brief: as §1
Rattus norvegicus [13] = test: Compound was evaluated in the developed adjuvant arthritis assay at a dose of 10 mg/kg for the percent reduction of carrageenan induced edema (LHF) on 23rd day; assay type: functional; method in brief: as §1
Mus musculus [14] = test: Percent analgesia in phenylquinone writhing assay at 10 mg/kg; assay type: functional
Method in brief: (§2)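 Groups of 10 male mice were dosed orally with compound dissolved or suspended in 0.25% methylcellulose (0.25 mL per mouse). After the designated interval they were challenged ip with 0.25 mL of 0.02% phenylquinone in aqueous ethanol (95:5). Read-out is the percentage of mice protected from writhing.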

Mus musculus [15] = test: Percent analgesia in phenylquinone writhing assay at 100 mg/kg; assay type: functional; method in brief: as §2
Mus musculus [16] = test: Percent analgesia in phenylquinone writhing assay at 30 mg/kg; assay type: functional; method in brief: as §2
Mus musculus [17] = species: Mus musculus; test: Dose giving one-half of average maximal [40%] response in carrageenan assay; assay type: functional
Mus musculus [18] = species: Mus musculus; test: Dose giving one-half of average maximal [40%] response in phenylquinone writhing assay; assay type: functional
Mus musculus [19] = test: Compound was evaluated for the percent reduction of carrageenan induced edema in mice at dose of 100 mg/kg; assay type: functional
Mus musculus [20] = species: Mus musculus; test: (§3) Neurotoxic dose that causes minimal recognizable neurotoxicity in 50% of animals tested; assay type: functional
Method in brief: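 Mice dosed orally or intraperitoneally; neurotoxicity scored on five end points, including a positional sense test in which a hind leg lowered over a table edge should be quickly lifted back to a normal position. NTD50 is the dose giving minimal recognizable neurotoxicity in 50% of animals tested.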

Rattus norvegicus [21] = test: Compound was evaluated in the developed adjuvant arthritis assay at a dose of 100 mg/kg for the percent reduction of carrageenan induced edema (LHF) on 21st day; assay type: functional; method in brief: as §1
Rattus norvegicus [22] = test: Compound was evaluated in the developed adjuvant arthritis assay at a dose of 100 mg/kg for the percent reduction of carrageenan induced edema (LHF) on 22nd day; assay type: functional; method in brief: as §1
Rattus norvegicus [23] = test: Compound was evaluated in the developed adjuvant arthritis assay at a dose of 100 mg/kg for the percent reduction of carrageenan induced edema (LHF) on 23rd day; assay type: functional; method in brief: as §1
Rattus norvegicus [24] = test: Compound was evaluated in the developed adjuvant arthritis assay at a dose of 30 mg/kg for the percent reduction of carrageenan induced edema (LHF) on 21st day; assay type: functional; method in brief: as §1
Rattus norvegicus [25] = test: Compound was evaluated in the developed adjuvant arthritis assay at a dose of 30 mg/kg for the percent reduction of carrageenan induced edema (LHF) on 22nd day; assay type: functional; method in brief: as §1
Rattus norvegicus [26] = test: Compound was evaluated in the developed adjuvant arthritis assay at a dose of 30 mg/kg for the percent reduction of carrageenan induced edema (LHF) on 23rd day; assay type: functional; method in brief: as §1
Rattus norvegicus [27] = test: Compound was evaluated in the developed adjuvant arthritis assay at a dose of 300 mg/kg for the percent reduction of carrageenan induced edema (LHF) on 21st day; assay type: functional; method in brief: as §1
Rattus norvegicus [28] = test: Compound was evaluated in the developed adjuvant arthritis assay at a dose of 300 mg/kg for the percent reduction of carrageenan induced edema (LHF) on 22nd day; assay type: functional; method in brief: as §1
Rattus norvegicus [29] = test: Compound was evaluated in the developed adjuvant arthritis assay at a dose of 300 mg/kg for the percent reduction of carrageenan induced edema (LHF) on 23rd day; assay type: functional; method in brief: as §1
Rattus norvegicus [30] = species: Rattus norvegicus; test: (§4) Ulcerogenic dose that produced gastric lesions, ulcers and/or hemorrhage in 50% of the animals tested; assay type: functional, Stomach
Method in brief: (§5)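 Ten male Sprague–Dawley rats (ca. 160 g) were fasted 24 h with water available, then dosed po with compound or vehicle. At 4 h they were killed with CO2, and stomachs were opened along the greater curvature. A nonbiased observer scored ulcers, pitting or hemorrhagic spots. UD50 (lesions in 50% of animals) was determined by Litchfield–Wilcoxon.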

[31] = Lethal dose evaluated in NPP assay; assay type: toxicity, organism-based; settings: mouse, in vivo
Mus musculus [32] = test: Compound was evaluated for the percent reduction of carrageenan induced edema in mice at dose of 1 mg/kg; assay type: functional
Mus musculus [33] = test: Percent analgesia in phenylquinone writhing assay at 300 mg/kg; assay type: functional; method in brief: as §2
[34] = as §3; assay type: toxicity, organism-based; settings: mouse, in vivo; read-out: NTD50
Method in brief: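 NTD50 in mice is the oral or intraperitoneal dose causing minimal recognizable neurotoxicity in 50% of animals, judged by five end points, including a positional sense test (hind leg lowered over a table edge should be lifted back).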

Mus musculus [35] = test: Percent analgesia in phenylquinone writhing assay at 3 mg/kg; assay type: functional; method in brief: as §2
[36] = as §4; assay type: ADME, organism-based, Stomach; settings: rat, in vivo; read-out: UD50 (the source's name); method in brief: as §5

CC1=C(C(=O)Nc2c(Br)cccc2Br)SC2=NCCN21
LD50 [1]: 40 mg/kg
Reduction (Mus musculus [2]): 0%

CCOC(=O)C1=C(C)N2CCN=C2S1
LD50 [1]: 180 mg/kg
Reduction (Mus musculus [3]): 2%

Cc1cc(C)c(NC(=O)C2=C(c3ccccc3)N3CCN=C3S2)c(C)c1
LD50 [1]: 80 mg/kg
Reduction (Mus musculus [3]): 23%

CC1(C)CN2C(c3ccccc3)=CSC2=N1
LD50 [1]: 60 mg/kg
Reduction (Mus musculus [4]): 0%

CCOC(=O)Cc1ccc(C2=CSC3=NCCN23)cc1
LD50 [1]: 180 mg/kg
Reduction (Mus musculus [5]): 0%

CC1=C(C(=O)Nc2ccccc2F)SC2=NCCN21
LD50 [1]: 100 mg/kg
Reduction (Mus musculus [6]): 15%

CS(=O)(=O)CC1=CSC2=NCCN12
Reduction (Mus musculus [7]): 11%

CC1=C(C(=O)Nc2c(Cl)cccc2Cl)SC2=NCCN21
LD50 [1]: 60 mg/kg

OC1(C(F)(F)F)CSC2=NC3CCCCC3N21 (stereo not drawn)
Reduction (Mus musculus [7]): 18%

CC1(C)SC2=NC3CCCCC3N2C1(O)c1ccccc1 (stereo not drawn)
Reduction (Mus musculus [7]; 200 mg/kg): 15% and 30%

c1ccc(C2=C(c3ccccc3)N3CCN=C3S2)cc1
LD50 [1]: 40 mg/kg
Reduction (Mus musculus [8]): 14%

CC1=C(C(=O)Nc2cccc(C(F)(F)F)c2)SC2=NCCN21
LD50 [1]: 240 mg/kg
Reduction (Mus musculus [7]): 36%

CC1(O)CSC2=NC3CCCCC3N21 (stereo not drawn)
Reduction (Mus musculus [9]): 15%
Reduction (Mus musculus [8]): 7%
Reduction (Mus musculus [2]): 7%
Reduction (Mus musculus [10]): 10%
Reduction (Mus musculus [3]): 45%
Reduction (Rattus norvegicus [11]): 3%
Reduction (Rattus norvegicus [12]): 2%
Reduction (Rattus norvegicus [13]): 11%

CS(=O)(=O)C1=C(c2ccccc2)N2CCN=C2S1
Analgesia (Mus musculus [14]): 10%
Analgesia (Mus musculus [15]): 90%
Analgesia (Mus musculus [16]): 60%
ED50 (Mus musculus [17]): 30 mg/kg
ED50 (Mus musculus [18]): 30 mg/kg
LD50 [1]: > 300 mg/kg
Reduction (Mus musculus [9]): 33%
Reduction (Mus musculus [7]): 43%
Reduction (Mus musculus [19]): 30%
NTD50 (Mus musculus [20]): 690 mg/kg
Reduction (Mus musculus [2]): 26%
Reduction (Mus musculus [10]): 15%
Reduction (Rattus norvegicus [21]): 11%
Reduction (Rattus norvegicus [22]): 26%
Reduction (Rattus norvegicus [23]): 16%
Reduction (Rattus norvegicus [24]): 10%
Reduction (Rattus norvegicus [25]): 15%
Reduction (Rattus norvegicus [26]): 7%
Reduction (Rattus norvegicus [27]): 10%
Reduction (Rattus norvegicus [28]): 19%
Reduction (Rattus norvegicus [29]): 17%
UD50 (Rattus norvegicus [30]): >100 mg/kg
LD50 [31]: > 1000 mg/kg

CC1(C)CN2C(CS(=O)(=O)c3ccccc3)=CSC2=N1
Reduction (Mus musculus [7]): 5%

O=S(=O)(C1=C(c2ccccc2)N2CCN=C2S1)c1ccccc1
Reduction (Mus musculus [9]): 10%
Reduction (Mus musculus [19]): 15%
Reduction (Mus musculus [2]): 6%

CCOC(=O)C1(O)CSC2=NC3CCCCC3N21 (stereo not drawn)
Reduction (Mus musculus [7]): 3%

CC1=C(C(=O)Nc2c(C)cc(C)cc2C)SC2=NCCN21
LD50 [1]: 60 mg/kg
Reduction (Mus musculus [4]): 11%

CC1=CSC2=NC(C)(C)CN12
LD50 [1]: 60 mg/kg
Reduction (Mus musculus [4]): 0%

CC1=C(C(=O)Nc2c(C)cc(C)cc2C)SC2=NC(C)CN21 (stereo not drawn)
LD50 [1]: 400 mg/kg
Reduction (Mus musculus [7]): 24%

CC1=C(C(=O)Nc2c(C)cc(C)cc2C)SC2=NC(C)(C)CN21
LD50 [1]: 60 mg/kg
Reduction (Mus musculus [4]): 3%

CC(C)(C)C1=CSC2=NC3CCCCC3N12 (stereo not drawn)
LD50 [1]: 20 mg/kg

CC1=C(C(=O)N2C(C)CCC2C)SC2=NCCN21 (stereo not drawn)
LD50 [1]: 240 mg/kg
Reduction (Mus musculus [7]): 20%

CC1=CSC2=NC3CCCCC3N12 (cis isomer)
LD50 [1]: 20 mg/kg
Reduction (Mus musculus [32]): 15%
Reduction (Mus musculus [8]): 57%
Reduction (Mus musculus [3]): 80%

CC(=O)Oc1ccccc1C(=O)O [ASPIRIN]
Analgesia (Mus musculus [15]): 60%
Analgesia (Mus musculus [16]): 20%
Analgesia (Mus musculus [33]): 90%
ED50 (Mus musculus [17]): 70 mg/kg
ED50 (Mus musculus [18]): 85 mg/kg
TD50 [34]: 200 mg/kg
UD50 (Rattus norvegicus [30]): 27 mg/kg

CC(C)Cc1ccc(C(C)C(=O)O)cc1 (stereo not drawn) [IBUPROFEN]
Analgesia (Mus musculus [14]): 50%
Analgesia (Mus musculus [35]): 30%
Analgesia (Mus musculus [16]): 90%
NTD50 (Mus musculus [20]): 470 mg/kg
UD50 (Rattus norvegicus [30]): 60 mg/kg
LD50 [31]: > 1000 mg/kg

COc1ccc2cc([C@H](C)C(=O)O)ccc2c1 [NAPROXEN]
TD50 [34]: 370 mg/kg
UD50 (Rattus norvegicus [30]): 10 mg/kg

CCCCC1C(=O)N(c2ccccc2)N(c2ccccc2)C1=O [PHENYLBUTAZONE]
ED50 (Mus musculus [17]): 50 mg/kg
ED50 (Mus musculus [18]): 64 mg/kg
NTD50 (Mus musculus [20]): 690 mg/kg
UD50 (Rattus norvegicus [30]): 75 mg/kg
LD50 [31]: > 300 mg/kg

Cc1ccc(C(=O)c2ccc(CC(=O)O)n2C)cc1 [TOLMETIN]
Analgesia (Mus musculus [14]): 40%
Analgesia (Mus musculus [15]): 80%
Analgesia (Mus musculus [16]): 60%
ED50 (Mus musculus [17]): 20 mg/kg
ED50 (Mus musculus [18]): 22 mg/kg
NTD50 (Mus musculus [20]): >1000 mg/kg
TD50 [36]: 63 mg/kg

From ChEMBL document CHEMBL1121836, “Effect of structural change on acute toxicity and antiinflammatory activity in a series of imidazothiazoles and thiazolobenzimidazoles” (J Med Chem, 1981)
